Reference: ChEMBL document CHEMBL4351008, “Discovery of novel pyrimidine-based benzothiazole derivatives as potent cyclin-dependent kinase 2 inhibitors with anticancer activity” (Eur J Med Chem, 2019)

Key:
MCF7 = test: Antiproliferative activity against human MCF7 cells incubated for 48 hrs by MTT assay; type: functional, cell-based; conditions: MCF7, 48 h
How it was run: (§1)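 Cells kept at 37 °C in humidified 5% CO2: MDA-MB-231, MCF-7, HeLa and HCT116 in RPMI-1640; PC-3 in DMEM/F12; both media had 10% FBS. Compounds came from 60 mM DMSO stocks diluted in medium. At 70–80% confluence, cells got fresh medium with compound for 48 h at 37 °C, with 0.1% DMSO as negative control. MTT (5 mg/mL stock) was added for 4 h, and formazan was dissolved in DMSO and read at 570 nm. % inhibition was taken relative to control, IC50 was fitted, and data are mean ± SD of three independent experiments in duplicate.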

[1] = target: CDK2/Cyclin A2 (Homo sapiens) (UniProt P24941+P20248); test: Inhibition of CDK2/cyclin A2 (unknown origin) using histone H1 and ATP as substrate at 1 uM incubated for 40 mins by kinase-glo luminescence assay relative to control; type: protein-complex assay
How it was run: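 Recombinant CDK2/cyclin A2 (0.2 µg/mL) was run with 0.1 mg/mL histone H1 and 10 µM ATP in 40 mM Tris pH 7.4, 10 mM MgCl2, 0.1 mg/mL BSA and 1 mM DTT, for 40 min at 30 °C. Compound was tested at 1 µM final, with 1% DMSO final. Remaining ATP was quantified by Kinase-Glo Plus luminescence, which is inversely related to kinase activity.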

HeLa = test: Antiproliferative activity against human HeLa cells incubated for 48 hrs by MTT assay; type: functional, cell-based; how it was run: as §1
HCT-116 = test: Antiproliferative activity against human HCT116 cells incubated for 48 hrs by MTT assay; type: functional, cell-based; conditions: HCT-116, 48 h; how it was run: as §1
MDA-MB-231 = test: Antiproliferative activity against human MDA-MB-231 cells incubated for 48 hrs by MTT assay; type: functional, cell-based; conditions: MDA-MB-231, 48 h; how it was run: as §1
CDK2/Cyclin A2 = CDK2/Cyclin A2 (Homo sapiens, UniProt P24941); test: Inhibition of CDK2/cyclin A2 (unknown origin) using histone H1 and ATP as substrate incubated for 40 mins by kinase-glo luminescence assay; type: protein-complex assay
PC-3 = test: Antiproliferative activity against human PC3 cells incubated for 48 hrs by MTT assay; type: functional, cell-based; conditions: PC-3, 48 h; how it was run: as §1

Structure (SMILES) | IC50 (MCF7) [µM] | inhibition [1] [%] | IC50 (HeLa) [µM] | IC50 (HCT-116) [µM] | IC50 (MDA-MB-231) [µM] | IC50 (CDK2/Cyclin A2) [µM] | IC50 (PC-3) [µM]
NS(=O)(=O)c1ccc(Nc2ncc(F)c(Nc3nc4ccccc4s3)n2)cc1 | > 50 | 93 | 4.52 | 3.26 | 22.6 | 0.0165 | > 50
Cc1cnc(Nc2ccc(S(C)(=O)=O)cc2)nc1Nc1nc2ccc(Cl)cc2s1 | 4.32 | 81 | 4.18 | 2.5 | 5.9 | – | 13.4
Cc1ccc2nc(Nc3ccnc(Nc4ccc(S(C)(=O)=O)cc4)n3)sc2c1 | > 50 | 77 | 2.3 | 1.75 | 4.44 | – | > 50
NS(=O)(=O)c1ccc(Nc2nccc(Nc3nc4ccccc4s3)n2)cc1 | 15.3 | 84 | 2.06 | 5.17 | 5 | – | 3.1
CS(=O)(=O)c1ccc(Nc2ncc(F)c(Nc3nc4ccccc4s3)n2)cc1 | 6.88 | 95 | 3.17 | 3.27 | 4.98 | 0.0127 | 2.83
Cc1cnc(Nc2ccc(S(N)(=O)=O)cc2)nc1Nc1nc2ccc(Cl)cc2s1 | 8.43 | 90 | 3.73 | 2.52 | 9.42 | – | 5.4
CS(=O)(=O)c1ccc(Nc2nccc(Nc3nc4ccc(F)cc4s3)n2)cc1 | > 60 | 89 | 0.56 | 0.86 | 2.08 | – | 1.94
Cc1cnc(Nc2ccc(S(N)(=O)=O)cc2)nc1Nc1nc2ccccc2s1 | > 50 | 91 | 2.8 | 1.66 | 16.8 | 0.0217 | > 50
Cc1cnc(Nc2ccc(S(C)(=O)=O)cc2)nc1Nc1nc2ccccc2s1 | 6.55 | 90 | 0.46 | 0.76 | 14.8 | 0.0378 | > 50
Cc1ccc2nc(Nc3nc(Nc4ccc(S(N)(=O)=O)cc4)ncc3F)sc2c1 | 24.5 | 92 | 1.89 | 1.46 | 6.39 | 0.0214 | 4.96
Cc1ccc2nc(Nc3nc(Nc4ccc(S(N)(=O)=O)cc4)ncc3C)sc2c1 | > 50 | – | 3.28 | 3.87 | 9.08 | – | 2.71
Cc1ccc2nc(Nc3ccnc(Nc4ccc(S(N)(=O)=O)cc4)n3)sc2c1 | 5.74 | 82 | 0.66 | 0.9 | 3.87 | – | 1.64
CS(=O)(=O)c1ccc(Nc2nccc(Nc3nc4ccccc4s3)n2)cc1 | 10.6 | 80 | 11.3 | 8.37 | 5.91 | – | 1.71
